Data set [1] has as its target Histamine H1 receptor (Homo sapiens) (UniProt P35367). Put plainly: Displacement of [3H] pyrilamine from human recombinant H1 histamine receptor at 10^-6 M measured after 60 mins by scintillation counting method relative to control.
The nature of data set [2]: Mutagenicity in Salmonella typhimurium TA100 at up to 10 uM measured after 90 mins by Ames test. The format is toxicity. The conditions noted are these: salmonella enterica subsp. enterica serovar typhimurium. In a few lines: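 Ames microplate fluctuation with S. typhimurium TA100; bacteria exposed to 1 and 10 μM compound 90 min at 37°C in limited-histidine medium, then distributed into histidine-free indicator medium, 72 h at 37°C. Revertant growth scored by colour change (absorbance 420 nm); NQNO 0.5 μM positive control; alert at ≥2.0-fold over baseline and binomial B ≥0.99.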

Another data set has as its target Cytochrome P450 2D6 (Homo sapiens, UniProt P10635). Put plainly: Inhibition of human recombinant CYP2D6 expressed in Escherichia coli at 6.4 uM using luciferin ME-EGE as substrate preincubated for 5 mins followed by NADPH addition measured after 45 mins by P450-Glo luminescence assay. As to conditions: recombinant enzyme, 0.75 h; call rule not given here. The format is ADME. The method, boiled down: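 P450-Glo luminescent assays: enzyme, proluciferin and compound (final 0.01–25 μM) preincubated 5 min, reaction started with NADPH regeneration system; incubated at room temperature 30 min (CYP3A4) or 45 min (CYP2D6).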

Data set [3] has as its target T1, Alpha-1A adrenergic receptor (Rattus norvegicus) (UniProt P43140).
T1 sequence (whole entry): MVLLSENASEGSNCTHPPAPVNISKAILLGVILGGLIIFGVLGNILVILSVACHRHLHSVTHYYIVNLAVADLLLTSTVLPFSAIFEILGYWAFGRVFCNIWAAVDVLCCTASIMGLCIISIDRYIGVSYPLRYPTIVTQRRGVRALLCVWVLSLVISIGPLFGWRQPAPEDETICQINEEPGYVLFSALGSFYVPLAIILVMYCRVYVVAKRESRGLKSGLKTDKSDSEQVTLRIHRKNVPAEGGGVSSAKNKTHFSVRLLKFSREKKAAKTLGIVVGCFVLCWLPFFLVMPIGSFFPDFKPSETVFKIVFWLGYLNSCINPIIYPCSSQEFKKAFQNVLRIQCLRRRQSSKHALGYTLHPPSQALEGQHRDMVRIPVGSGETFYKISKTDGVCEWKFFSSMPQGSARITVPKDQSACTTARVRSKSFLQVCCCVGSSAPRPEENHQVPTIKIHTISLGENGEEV
Put plainly: Displacement of [3H] prazosin from rat alpha 1A adrenergic receptor at 10^-6 M measured after 60 mins by scintillation counter method relative to control.

Data set [4] deals with T2, Muscarinic acetylcholine receptor M1 (Homo sapiens) (UniProt P11229).
T2 sequence (whole entry): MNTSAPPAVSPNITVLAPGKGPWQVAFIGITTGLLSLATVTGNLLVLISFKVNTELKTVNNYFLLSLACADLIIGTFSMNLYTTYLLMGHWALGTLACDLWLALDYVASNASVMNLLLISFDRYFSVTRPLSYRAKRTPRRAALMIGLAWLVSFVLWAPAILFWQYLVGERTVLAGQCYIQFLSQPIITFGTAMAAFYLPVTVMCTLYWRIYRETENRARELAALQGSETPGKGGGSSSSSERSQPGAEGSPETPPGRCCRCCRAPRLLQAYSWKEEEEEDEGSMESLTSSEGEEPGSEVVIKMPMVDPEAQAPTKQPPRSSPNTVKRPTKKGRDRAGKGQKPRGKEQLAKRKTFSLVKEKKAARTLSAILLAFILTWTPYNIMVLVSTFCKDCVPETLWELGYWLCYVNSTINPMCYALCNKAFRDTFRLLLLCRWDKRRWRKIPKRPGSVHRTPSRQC
Put plainly: Displacement of [3H] pirenzepine from human recombinant muscarinic M1 receptor at 10^-6 M measured after 60 mins by scintillation counter method relative to control.

Data set [5] addresses T3, 5-hydroxytryptamine receptor 2C (Homo sapiens) (UniProt P28335).
T3 sequence (whole entry): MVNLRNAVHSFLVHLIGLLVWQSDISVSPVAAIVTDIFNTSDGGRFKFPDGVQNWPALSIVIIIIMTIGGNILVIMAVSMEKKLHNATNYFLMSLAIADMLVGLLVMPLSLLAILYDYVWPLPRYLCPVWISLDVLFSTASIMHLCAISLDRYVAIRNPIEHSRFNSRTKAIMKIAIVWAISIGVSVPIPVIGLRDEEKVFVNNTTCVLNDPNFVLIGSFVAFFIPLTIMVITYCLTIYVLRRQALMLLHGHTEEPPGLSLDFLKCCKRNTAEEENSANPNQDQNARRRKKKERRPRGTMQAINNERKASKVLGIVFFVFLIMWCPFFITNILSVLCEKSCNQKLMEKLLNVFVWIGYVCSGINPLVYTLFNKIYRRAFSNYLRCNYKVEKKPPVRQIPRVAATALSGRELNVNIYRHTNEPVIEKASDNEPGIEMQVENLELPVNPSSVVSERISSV
Put plainly: Agonist activity at human 5HT2C serotonin receptor at 10^-5 M relative to control.

SMILES strings stand for the structures.

Cytochrome P450 2D6, sequence (P10635 whole entry): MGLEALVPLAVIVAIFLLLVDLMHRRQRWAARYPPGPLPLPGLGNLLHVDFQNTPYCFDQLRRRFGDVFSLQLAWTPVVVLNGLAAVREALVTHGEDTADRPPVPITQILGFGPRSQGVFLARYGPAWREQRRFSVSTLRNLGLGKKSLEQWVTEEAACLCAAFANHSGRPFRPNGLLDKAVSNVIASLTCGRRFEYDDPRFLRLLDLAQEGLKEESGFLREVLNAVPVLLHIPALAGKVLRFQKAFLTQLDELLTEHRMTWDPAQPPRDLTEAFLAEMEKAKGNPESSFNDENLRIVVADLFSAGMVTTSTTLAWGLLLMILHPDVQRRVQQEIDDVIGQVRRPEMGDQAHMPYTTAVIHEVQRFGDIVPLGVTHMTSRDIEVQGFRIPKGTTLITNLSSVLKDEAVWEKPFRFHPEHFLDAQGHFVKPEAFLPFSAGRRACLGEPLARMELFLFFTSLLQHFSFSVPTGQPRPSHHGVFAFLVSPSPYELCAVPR
Histamine H1 receptor (Homo sapiens), sequence (P35367 whole entry): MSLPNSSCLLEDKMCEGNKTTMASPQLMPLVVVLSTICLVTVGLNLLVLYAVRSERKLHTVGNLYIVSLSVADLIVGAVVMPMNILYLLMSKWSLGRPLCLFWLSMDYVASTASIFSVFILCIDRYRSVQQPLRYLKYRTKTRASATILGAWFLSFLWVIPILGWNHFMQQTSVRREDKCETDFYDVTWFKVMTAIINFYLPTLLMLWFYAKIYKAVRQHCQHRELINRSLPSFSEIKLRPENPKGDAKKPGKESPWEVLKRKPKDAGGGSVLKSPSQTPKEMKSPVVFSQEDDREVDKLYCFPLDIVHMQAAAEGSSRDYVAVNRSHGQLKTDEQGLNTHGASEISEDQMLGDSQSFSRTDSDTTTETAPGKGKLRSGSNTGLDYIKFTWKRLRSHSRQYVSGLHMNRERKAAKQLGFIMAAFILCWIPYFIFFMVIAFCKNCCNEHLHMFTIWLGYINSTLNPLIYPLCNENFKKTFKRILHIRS

As for `Cc1nc(N)[nH]c1-c1cn(S(=O)(=O)c2cccc3ccccc23)c2ccccc12.Cl`, the inhibition in data set [1] was 70.1%; in data set [3] it was 10.7%; in data set [4] it was -0.3%. The Activity result in data set [2] was “Non-Toxic”; in data set [5], 21.3%. In addition, the “inhibition (INH)” value at Cytochrome P450 2D6 is “Active”.

The values are drawn from ChEMBL document CHEMBL4351001, “2-Aminoimidazole-based antagonists of the 5-HT6 receptor - A new concept in aminergic GPCR ligand design” (Eur J Med Chem, 2019).
